Converted amounts (≈) assume the structure as drawn. The source made the active and inactive calls. The calls are words filed in the database; no cut-off is given here.
Tests used:
Rattus norvegicus [1] = experiment: (§1) Antiischemic activity in Sprague-Dawley rat assessed as reduction in middle cerebral artery occlusion-induced infarct size in brain at 80 mg/kg administered via gavage for 7 days prior to middle cerebral artery occlusion-challenge measured after 24 hrs by triphenyltetrazolium chloride assay relative to control; format: functional, organism-based; set-up: dose 80 mg/kg
Outline: (§2)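 Male SD rats (280−320 g), n = 12 per group, dosed by gavage daily for 7 days in 0.5% CMC-Na vehicle. Sham animals received vehicle only. Two hours after the last dose, rats were anesthetized with chloral hydrate (300 mg/kg ip) and given MCAO for 2 h, then reperfused. Body temperature was held at 37 °C. All endpoints were read at 24 h post reperfusion.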

[2] = Stability in artificial intestinal juice assessed as compound remaining at pH 6.8 after 4 hr by HPLC analysis; format: physicochemical; settings: simulated gi fluid, pH 6.8, 4 h
[3] = Plasma concentration in ICR mouse at 680 mg/kg, po after 2 hrs by HPLC analysis; format: ADME, organism-based; set-up: dose 680 mg/kg, route oral
Outline: (§3)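 Male ICR mice (30−35 g), n = 6 per time point, were given a single 680 mg/kg gavage dose and sacrificed at 0.5, 1, 2, 4 and 8 h. Brains were rinsed, weighed and homogenized in 3 volumes of saline. Plasma and homogenate were precipitated with 3 volumes of acetonitrile.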

[4] = Plasma concentration in ICR mouse at 680 mg/kg, po after 1 hrs by HPLC analysis; format: ADME, organism-based; set-up: dose 680 mg/kg, route oral; outline: as §3
Rattus norvegicus [5] = experiment: as §1, with “340” for “80”; format: functional, organism-based; set-up: dose 340 mg/kg; outline: as §2
[6] = Stability in artificial gastric juice assessed as compound remaining at pH 1.5 after 8 hr by HPLC analysis; format: physicochemical; settings: simulated gi fluid, pH 1.5, 8 h
Rattus norvegicus [7] = experiment: Antiischemic activity in Sprague-Dawley rat assessed as reduction in middle cerebral artery occlusion-induced necrosis in neurons at 340 mg/kg administered via gavage for 7 days prior to middle cerebral artery occlusion-challenge measured after 24 hrs by microscopic analysis; format: functional, organism-based; set-up: dose 340 mg/kg; outline: as §2
[8] = Plasma concentration in ICR mouse at 680 mg/kg, po after 4 hrs by HPLC analysis; format: ADME, organism-based; set-up: dose 680 mg/kg, route oral; outline: as §3
[9] = Stability in artificial intestinal juice assessed as compound remaining at pH 6.8 after 2 hr by HPLC analysis; format: physicochemical; settings: simulated gi fluid, pH 6.8, 2 h
Rattus norvegicus [10] = experiment: Antithrombotic activity in Sprague-Dawley rat assessed as reduction in arteriovenous shunt-induced dry thrombus weight at 80 mg/kg, administered via gavage for 7 days prior to arteriovenous shunt-challenge measured up to 15 mins relative to control; format: functional, organism-based; set-up: dose 80 mg/kg
Outline: (§4)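 Male SD rats (250−280 g), n = 12 per group, dosed by gavage daily for 7 days in 0.5% CMC-Na. Two hours after the last dose, rats were anesthetized with chloral hydrate (300 mg/kg ip). A saline-filled 14 cm polyethylene catheter holding a 6 cm silk thread linked the left jugular vein and right carotid artery for 15 min. The thrombus was then weighed wet and dry. Results are mean ± SD, analysed by ANOVA/Tukey.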

Mus musculus = experiment: Antithrombotic activity in Swiss ICR mouse assessed as inhibition of collagen/adrenaline-induced acute systemic vascular thromboembolism at 680 mg/kg, po administered for 7 days prior to collagen/adrenaline-challenge measured up to 15 mins relative to control; format: functional, organism-based; set-up: dose 680 mg/kg
Outline: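 Male Swiss ICR mice (30−35 g), n = 15 per group, dosed by gavage daily for 7 days in DMSO vehicle. Two hours after the last dose, mice received collagen (0.21 mg/kg) plus adrenaline (44.5 μg/kg) iv. Survival was monitored for 15 min and reported as % surviving.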

[11] = Aqueous solubility of the compound after 5 hrs by UV-spectrophotometric analysis; format: physicochemical; settings: water
Rattus norvegicus [12] = experiment: Antiischemic activity in Sprague-Dawley rat assessed as reduction in middle cerebral artery occlusion-induced inflammatory infiltrates in brain at 80 mg/kg administered via gavage for 7 days prior to middle cerebral artery occlusion-challenge measured after 24 hrs by microscopic analysis; format: functional, organism-based; set-up: dose 80 mg/kg; outline: as §2
[13] = Stability in artificial gastric juice assessed as compound remaining at pH 1.5 measured immediately by HPLC analysis; format: physicochemical; settings: simulated gi fluid
Rattus norvegicus [14] = experiment: Antiischemic activity in Sprague-Dawley rat assessed as reduction in middle cerebral artery occlusion-induced water content in brain at 340 mg/kg administered via gavage for 7 days prior to middle cerebral artery occlusion-challenge measured after 24 hrs relative to control; format: functional, organism-based; set-up: dose 340 mg/kg; outline: as §2
[15] = Stability in artificial intestinal juice assessed as compound remaining at pH 6.8 after 8 hr by HPLC analysis; format: physicochemical; settings: simulated gi fluid, pH 6.8, 8 h
Rattus norvegicus [16] = experiment: Antithrombotic activity in Sprague-Dawley rat assessed as reduction in arteriovenous shunt-induced wet thrombus weight at 340 mg/kg, administered via gavage for 7 days prior to arteriovenous shunt-challenge measured up to 15 mins relative to control; format: functional, organism-based; set-up: dose 340 mg/kg; outline: as §4

Which Activity (Rattus norvegicus [1]) does the source give for `CCCC[C@H](OC(=O)CN1CCN(C)CC1)c1ccccc1C(=O)O[C@H]1CO[C@H]2[C@@H]1OC[C@H]2OC(=O)c1ccccc1[C@H](CCCC)OC(=O)CN1CCN(C)CC1` here?
Its Activity is “Active”.

And the Stability [2]?
Its Stability is 4.89 µM.

What about the concentration at 2 h [3] of the same compound?
Its concentration at 2 h is 186 ng/mL.

And the concentration at 1 h [4]?
The concentration at 1 h was 241 ng/mL.

What about the Activity (Rattus norvegicus [5]) of the same compound?
Its Activity is “Active”.

What about the Stability [6] of the same compound?
The Stability was 4.96 µM.

What about the Activity (Rattus norvegicus [7]) of the same compound?
The Activity was “Active”.

What about the concentration at 4 h [8] of the same compound?
Its concentration at 4 h is 126 ng/mL.

What about the Stability [9] of the same compound?
The Stability was 5.04 µM.

And the Activity (Rattus norvegicus [10])?
Its Activity is “Active”.

What about the Activity (Mus musculus) of the same compound?
Its Activity is “Active”.

What about the solubility at 5 h [11] of the same compound?
The solubility at 5 h was 11.2 mg/mL (≈ 13.9 mM).

And the Activity (Rattus norvegicus [12])?
Its Activity is “Active”.

And the Stability [13]?
Its Stability is 4.92 µM.

And the Activity (Rattus norvegicus [14])?
Its Activity is “Active”.

And the Stability [15]?
Its Stability is 4.92 µM.

And the Activity (Rattus norvegicus [16])?
Its Activity is “Active”.
